# Shown are actives, neighbours in structure and some others; about 1.5% of the full set was active somewhere.
# CCR6 antagonist – blocks CCL20-driven beta-arrestin recruitment at human CCR6. P51684. CHO-K1 CCR6 PathHunter beta-arrestin, luminescence, CCL20-stimulated. inhibition, % at 20 µM. 0.49% of 340,000 active;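 active = compounds whose inhibition of the agonist-driven luminescence signal at 20 µM reaches about 50%, limit read from the data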;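 note: cells stimulated with CCL20 at 14 nM final; plate controls were DMSO with CCL20 for no effect and DMSO without agonist for full effect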
# CXCR6 block – inhibitors of human CXCR6 receptor; AID 602244; 0.36% of 360,000 active; O00574; CHO-K1 PathHunter CXCR6 beta-arrestin, luminescence; inhibition, % at 20 µM; in the data active = inhibition above about 34%, passing the limit was not always enough;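 note: antagonist mode with CXCL16 agonist at 10 nM final; 0% = 10 nM CXCL16 with DMSO and 100% = unstimulated wells without agonist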
# Target sequence (O00574 whole entry, looked up): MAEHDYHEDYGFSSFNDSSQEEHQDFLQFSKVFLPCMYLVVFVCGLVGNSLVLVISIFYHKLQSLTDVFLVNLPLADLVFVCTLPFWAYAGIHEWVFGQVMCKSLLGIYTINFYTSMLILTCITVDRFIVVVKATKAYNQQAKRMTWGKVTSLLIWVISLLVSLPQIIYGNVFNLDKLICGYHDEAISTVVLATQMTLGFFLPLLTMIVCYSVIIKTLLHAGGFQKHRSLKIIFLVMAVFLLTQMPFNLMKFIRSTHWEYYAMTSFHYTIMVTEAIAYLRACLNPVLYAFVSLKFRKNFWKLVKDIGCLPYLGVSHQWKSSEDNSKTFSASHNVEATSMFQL
# APJ antag – blocks the human apelin receptor APJ; inhibition, % at 20 µM; CHO-K1 APJ beta-arrestin complementation, luminescence; AID 2521; 0.32% of 330,000 active;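 active = inhibition above about 40% at 20 µM, limit read from the data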;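 note: cells challenged with 10 nM apelin-13 agonist together with compound; plate controls were apelin-13 plus DMSO wells for no effect and DMSO wells lacking apelin-13 for full effect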
# EBI2 antag – blocks human EBI2 receptor beta-arrestin signaling | 0.81% of 360,000 active | inhibition, % at 5 µM | EBI2 beta-arrestin recruitment, luminescence, 7a,25-OHC stimulated | P32249; in the data active = inhibition above about 38%;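 note: enzyme fragment complementation signal reports receptor beta-arrestin coupling in cells; 0% = agonist plus DMSO wells and 100% = wells without agonist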
# Target sequence (P32249 whole entry, looked up, the tested form may be a part): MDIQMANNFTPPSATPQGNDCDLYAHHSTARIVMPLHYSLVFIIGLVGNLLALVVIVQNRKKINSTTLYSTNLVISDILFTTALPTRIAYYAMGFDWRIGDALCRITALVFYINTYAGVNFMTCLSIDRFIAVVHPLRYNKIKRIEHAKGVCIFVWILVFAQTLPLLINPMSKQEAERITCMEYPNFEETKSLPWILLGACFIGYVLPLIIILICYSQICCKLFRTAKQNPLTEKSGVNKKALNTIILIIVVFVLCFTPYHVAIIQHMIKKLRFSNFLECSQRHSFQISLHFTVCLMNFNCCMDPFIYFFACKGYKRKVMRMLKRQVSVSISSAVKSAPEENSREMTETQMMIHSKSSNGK
# APJ ag – APJ receptor agonism; 0.11% of 330,000 active; activation, % at 20 µM; AID 2520; CHO-K1 APJ PathHunter beta-arrestin, luminescence; 0% DMSO wells, 100% apelin;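 active = activation more than six SD over the plate average, tested at 20 µM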;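 note: 0% = DMSO alone and 100% = apelin-13 at 10 nM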
#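 Test system – PathHunter CHO-K1 APJ (AGTRL-1) beta-arrestin reporter cells · Input – 1000 cells/well · Compound – single test compound dose, 20 µM final, 1% DMSO · Times – compound stimulation 90 min at 25 °C, detection 60 min · Technique – beta-gal luminescence · Read-out basis – APJ–arrestin association signal · Control set – negative DMSO alone, positive Apelin-13 at 10 nM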
# APJ antag conf – APJ receptor antagonism confirmation; 66% of 950 active; AID 2766; inhibition, % at 20 µM; APJ beta-arrestin recruitment, luminescence, antagonist mode; shares compounds with APJ antag; in the data active = inhibition above about 50%
# An asterisk follows results filed as active; · = no result shown.
SMILES,CCR6 antagonist,CXCR6 block,APJ antag,EBI2 antag,APJ ag,APJ antag conf
Cc1ccc(N=Nc2c(=O)[nH]n3c(=O)cc(C)[nH]c23)cc1,27.0,17.0,42.9*,-0.4,-6.6,61.8*
COc1ccc(CN2C(=O)C(C)Nc3ncnc(N4CCN(c5ccccc5)CC4)c32)cc1 (stereo unspecified),80.2*,68.1*,68.1*,32.8,-11.8,115.2*
COc1ccc(OCCN2CCC(C(=O)NC(c3ccc(OC)cc3)c3ccccn3)CC2)cc1 (stereo unspecified),·,7.4,·,20.6,·,·
CCOC(=O)c1cc(CC)sc1NC(=O)CN1C(=O)C(=O)N(CC(C)C)C1=O,4.4,-3.1,15.8,-12.6,7.4,·
COc1ccccc1C(=O)NCCC(=O)OCC(=O)Nc1ccc(S(N)(=O)=O)cc1,5.0,-9.2,-2.1,-9.0,-1.5,·
Cc1cccc(OCc2nnc(SCC(=O)N3c4ccccc4Sc4ccc(Cl)cc43)o2)c1,7.3,8.3,-3.5,23.5,-0.3,·
COc1cccc(/C=C2\CC(C)Cc3c2nc2ccccc2c3C(=O)O)c1OC (stereo unspecified),9.9,-3.2,48.7*,-4.1,-1.1,-18.0
Cc1ccc(S(=O)(=O)Nc2cccc3cccnc23)cc1,85.6*,70.0*,75.8*,29.7,-16.6,95.8*
Cc1ccc(-c2nc(=S)c3c(n2Cc2cccnc2)CC(C)(C)OC3)cc1,6.3,0.2,4.7,-1.2,0.2,·
COC(=O)C1=C(C)N(Cc2ccccc2)C(=NCC(C)C)N[C@H]1c1cccc(F)c1,8.1,2.0,48.5*,9.5,-4.1,84.3*
Cc1nnc(NC(=O)CSc2nc3ccccc3o2)s1,-8.5,9.2,-0.9,-1.9,-2.1,·
O=C(CSc1ccc2nnc(CCNC(=O)c3ccccc3)n2n1)Nc1ccc(F)cc1F,1.6,2.0,4.9,-1.1,-3.6,·
CCOC(=O)c1c[nH][nH]c1=O,8.8,-0.2,1.6,-3.8,-4.9,·
CC(=O)Nc1ccc(NC(=O)CCC(=O)OCC(=O)c2ccc(C)c([N+](=O)[O-])c2)cc1,42.5,10.5,70.2*,16.1,-9.2,54.5*
OC[C@@H]1CN(Cc2ccccc2)C[C@H](n2cnc3c(NC4CC4)ncnc32)O1,·,6.2,·,24.4,·,·
O=C(CSc1nc2c([nH]c3ccccc32)c(=O)n1-c1ccccc1)NCC1CCCO1 (stereo unspecified),73.0*,53.0*,63.7*,33.5,-21.0,83.1*
O=[N+]([O-])c1ccc(O)c(/C=N/Nc2ccc(Cl)nn2)c1,89.6*,78.6*,54.7*,76.8*,-25.3,81.3*
Cc1ccc(C(C[N+](=O)[O-])Sc2ccc(N)cc2)cc1 (stereo unspecified),51.7*,53.1*,46.4*,-28.9,0.5,73.8*
CC(=O)c1ccc(N2CCN(C(=O)c3ccc4[nH]c(C)c(C)c4c3)CC2)cc1,3.9,-2.0,4.7,13.7,0.2,·
CNS(=O)(=O)c1cccc(C(=O)OCC(=O)c2ccc(S(=O)(=O)N3CCCCC3)cc2)c1,53.2*,33.9,62.1*,18.6,-21.9,59.5*
CCOc1cc(/C=C2\SC(=O)N(CC(=O)Nc3ccccc3F)C2=O)cc([N+](=O)[O-])c1O,39.6,27.6,54.0*,5.5,-7.2,78.6*
COc1ccc(NC(=O)CSc2ccccn2)cc1OC,-10.1,-2.3,2.4,-4.2,-0.4,·
O=[N+]([O-])c1ccccc1N/N=C/c1c[nH]c2ccccc12,41.1,22.8,44.0*,27.9,-10.6,104.4*
O=C(NNc1ncc(C(F)(F)F)cc1Cl)c1c(Cl)cccc1Cl,22.2,17.5,40.0,6.0,-8.5,64.6*
O=C(CSc1n[nH]c(=O)n1C1CC1)c1c[nH]c2ccccc12,-3.5,4.6,-12.1,-2.3,0.7,·
SMILES,CCR6 antagonist,CXCR6 block,APJ antag,EBI2 antag,APJ ag,APJ antag conf
CCN(CC)C(=O)CSc1nc2c(sc(=S)n2CC)c(=O)n1-c1ccccc1,-1.2,6.0,-4.4,10.0,-3.5,·
CCCNc1c(N)c(=O)oc2ccccc12,1.6,-2.8,56.5*,-2.2,1.0,33.0
CCOc1ccccc1OCCCC(=O)N1CCN(S(=O)(=O)c2cccc(F)c2)CC1,2.9,-1.5,0.7,-3.8,-2.3,·
CC(=O)c1ccc(N2CCN(C(=S)NCc3ccco3)CC2)cc1,-3.4,2.3,44.8*,-4.6,-2.6,2.9
COc1ccc(Nc2nc(OC)nc(OC)n2)cc1,18.9,-8.1,7.9,-5.4,1.3,·
COC(=O)c1ccc(N2NC(=O)/C(=C/c3cc(OC)c(O)c(OC)c3)C2=O)cc1,49.1,38.7,44.9*,-8.6,-8.3,33.5
O=C(CN1C(=O)c2ccccc2C1=O)NCC(=O)OCC(=O)c1cccc([N+](=O)[O-])c1,49.0,24.3,70.3*,16.4,-9.3,102.6*
CC(C)C[C@H]1CN([C@@H](Cc2ccccc2)CN2CCC[C@H]2CN2C(=O)C(=O)NC[C@@H]2Cc2ccccc2)C(=O)C(=O)N1CCc1ccccc1,·,0.3,·,-3.2,·,·
CC(C)C(NC(=O)C1CCCCC1)C(=O)NCCc1ccccc1 (stereo unspecified),31.3,28.1,41.3*,8.7,-5.6,42.6
CCOC(=O)c1cnc2c(cnn2C)c1NCCC(O)C(F)(F)F (stereo unspecified),9.5,4.1,48.0*,-5.8,-0.1,33.2
CC(=O)c1ccc(NC(=O)CCC(=O)OCC(=O)c2cccc([N+](=O)[O-])c2)cc1,54.9*,21.9,43.1*,1.9,-14.2,76.8*
O=S(=O)(Nc1cc(C(F)(F)F)ccc1N1CCOCC1)c1ccc2ccccc2c1,16.6,-3.4,-1.3,13.4,-0.5,·
C=CCNC(=S)N/N=C(\C)c1ccccn1,49.5,20.4,66.9*,37.9,-6.3,48.0
O=[N+]([O-])c1ccc(N/N=C/c2c[nH]c3ccccc23)cc1,57.6*,31.1,42.9*,41.7*,-13.5,78.8*
COc1ccc(Nc2nc(Nc3ccc(OC)cc3)nc(-n3[nH]c(=O)c(C)c3C)n2)cc1,34.2,15.4,58.2*,-10.2,-6.4,32.6
Cc1nc2nc(C(F)(F)F)[nH]c2nc1C,·,-1.6,·,-8.1,·,·
O=C(Cn1c(CO)nc2ccccc21)NC1CCCCCC1,·,5.0,6.8,-5.6,-3.7,·
O=C(CCC(=O)Nc1ccc(Br)cc1)N/N=C/c1cc([N+](=O)[O-])ccc1O,65.5*,32.1,42.1*,9.8,-8.6,46.9
COc1cc(/C=C2\CCC(C3CCCC3)C2=O)cc(OC)c1OC (stereo unspecified),3.9,6.5,-2.5,-42.1,-2.5,·
O=[N+]([O-])c1cccc(N=Cc2sc3ccccc3c2O)c1,·,·,-17.0,·,1.1,·
CCC(C)c1ccc(O)c(NC(=O)c2cccnc2)c1 (stereo unspecified),1.6,-4.4,-9.1,-1.4,-6.8,·
COc1ccc(NC(=O)c2cc(F)cc(F)c2)cc1Cl,0.3,-1.3,11.0,-4.5,1.6,·
COc1ccc(NC2(c3ccc(Cl)cc3)C(=O)c3ccccc3C2=O)cc1,74.0*,32.9,62.0*,-3.3,-9.4,73.0*
O=C(CSc1nc2ccccc2o1)Nc1nncs1,-1.8,-8.3,52.4*,3.5,-5.0,23.2
Cc1ccc(C(=O)COC(=O)CCC(=O)Nc2ccccc2Cl)cc1[N+](=O)[O-],32.6,17.2,44.5*,12.3,-7.6,75.0*
